From PubChem
The list is not random: actives were taken first. Their share in the collection is about 1.8%.
DDE Tn6 FP inh = disrupts Tn6 cyclic peptide binding to fibrin D-Dimer-E complex. P02675. Fibrin DD(E) TRITC-Tn6 fluorescence polarization displacement. inhibition, % at 8.3 µM. 370,000 compounds, 0.21% hits;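 active = inhibition above a per-campaign cutoff: mean of compounds within control limits plus 3 SD, cut at about 15% in these data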
SIAE inh = human SIAE inhibition, primary screen; Q9HAT2; SIAE FP-Rh probe binding, fluorescence polarization; inhibition, % at 9.66 µM; 370,000 compounds, 0.69% hits; AID 1053197;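 active = inhibition above a cutoff: mean of compounds within the control limits plus 3 SD of those, cut at about 17% in these data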
Target sequence (Q9HAT2 whole entry, looked up): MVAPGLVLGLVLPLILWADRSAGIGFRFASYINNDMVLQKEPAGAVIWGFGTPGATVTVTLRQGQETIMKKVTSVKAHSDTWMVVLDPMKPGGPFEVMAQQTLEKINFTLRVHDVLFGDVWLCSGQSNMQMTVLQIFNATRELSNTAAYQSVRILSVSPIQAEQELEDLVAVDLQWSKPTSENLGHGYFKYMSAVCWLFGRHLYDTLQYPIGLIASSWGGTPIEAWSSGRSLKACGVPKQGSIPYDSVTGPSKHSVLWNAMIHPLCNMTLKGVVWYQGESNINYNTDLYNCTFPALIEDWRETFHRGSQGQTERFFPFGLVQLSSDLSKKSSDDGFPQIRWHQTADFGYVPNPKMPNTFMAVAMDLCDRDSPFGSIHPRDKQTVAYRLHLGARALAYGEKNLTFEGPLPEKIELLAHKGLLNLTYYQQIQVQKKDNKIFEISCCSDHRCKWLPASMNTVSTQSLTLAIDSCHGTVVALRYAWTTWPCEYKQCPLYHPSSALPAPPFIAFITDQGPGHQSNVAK
HTRA1 inhibitor = inhibitors of human serine peptidase HTRA1; inhibition, % at 5.96 µM; recombinant HTRA1, FP-rhodamine activity-based probe, fluorescence polarization; 340,000 compounds, 0.5% hits; AID 504803; in the data active = inhibition above about 36%
mABHD4 FP = ABHD4 (mouse) inhibition, primary FP screen; Q8VD66; purified mABHD4, FP-Rh probe fluorescence polarization; AID 720543; inhibition, % at 8.92 µM; 370,000 compounds, 0.54% hits;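 active = inhibition exceeding the mean over every tested compound plus 3 SD, cut at about 30% in these data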
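Doses – 8.92 µM, single dose · Material – wild-type mouse ABHD4 protein · Replication – single well per compound (singlicate) · Measure – percent inhibition of probe binding, normalized to plate controls · Schedule – 45 min compound pre-incubation plus 60 min probe step, 25 °C · Detection – fluorescence polarization with parallel and perpendicular emission, 525/598 nm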
TCR-CD3 inh = blocks the human TCR-CD3 interaction | TAMRA-labeled TCR probe fluorescence, biochemical | inhibition, % at 9.4 µM | 360,000 compounds, 0.37% hits | AID 651800;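 note: recombinant mutant TCR 2C K166C tagged with TAMRA read by polarization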
DDE Tn7 FP inh = disrupts Tn7 cyclic peptide binding to fibrin D-Dimer-E complex | 370,000 compounds, 0.13% hits | P02675 | FP displacement of FITC-Tn7 peptide from fibrin DD(E); 0% = median of compound wells per plate | inhibition, % at 8.3 µM;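 active = inhibition above the mean of compounds falling within the control limits plus 3 SD of them, cut at about 14% in these data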
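Test system – human fibrin DD(E) · Times – 10 min preincubation, 3 h with tracer, room temperature · Detection – fluorescence polarization of the labelled Tn7 tracer · Measure – percent inhibition normalized to high-control wells · Benchmarks – high control wells with 10 µM unlabelled Aha-Tn7 peptide (full inhibition) · Repeats – singlicate testing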
HTRA1 conf = confirmation of human HTRA1 inhibitors; shares compounds with HTRA1 inhibitor; recombinant HTRA1, FP-rhodamine activity-based probe, fluorescence polarization; inhibition, % at 5.96 µM; 1,600 compounds, 66% hits;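 active = mean inhibition over three repeats above a set limit taken from the earlier primary screen, cut at about 37% in these data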;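 note: inhibitors block probe binding so polarization drops and inhibition rises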
BSA probe FL = interferes with TAMRA-BSA probe, flagging TCR-CD3 hits. shares compounds with TCR-CD3 inh. TAMRA-labeled BSA probe fluorescence counterscreen. inhibition, % at 9.4 µM. 1,200 compounds, 10% hits. AID 652035; in the data active = inhibition above about 23%
TCR-CD3 conf = TCR-CD3 interaction inhibition, confirmation | 1,200 compounds, 48% hits | TAMRA-labeled TCR probe fluorescence binding assay | inhibition, % at 9.4 µM | shares compounds with TCR-CD3 inh
Hits are given with their value. Cut-off read from the data, not from the text of the source, unless noted: active = inhibition above about 19%; inactive = the rest.

For O=C(C(=O)N1CCN(S(=O)(=O)c2ccccc2)CC1)c1cccc(C(F)(F)F)c1 the results were DDE Tn6 FP inh inactive, SIAE inh inactive, mABHD4 FP inactive, TCR-CD3 inh inactive and DDE Tn7 FP inh inactive.
For COCc1[nH]nc2c1C(c1ccc(C)cc1)N(Cc1ccccc1)C2=O (stereo not drawn) the results were DDE Tn6 FP inh inactive, SIAE inh inactive, mABHD4 FP inactive, TCR-CD3 inh inactive and DDE Tn7 FP inh inactive.
O=C(CN(Cc1ccc(F)cc1)C(=O)CCC(=O)Nc1ccccn1)NCc1ccc(F)cc1 was read as DDE Tn6 FP inh inactive, SIAE inh inactive, HTRA1 inhibitor inactive, mABHD4 FP inactive, TCR-CD3 inh inactive and DDE Tn7 FP inh inactive.
Screening Oc1ccc(/C=N/Nc2ncnc3c2ncn3Cc2ccccc2)cc1O returned DDE Tn6 FP inh inactive, SIAE inh inactive, HTRA1 inhibitor 49, mABHD4 FP inactive, TCR-CD3 inh 53, DDE Tn7 FP inh inactive, HTRA1 conf 50, BSA probe FL inactive and TCR-CD3 conf 46.
`N#Cc1ccc(/C=N/NC(=S)Nc2ccc(S(=O)(=O)N3CCOCC3)cc2)cc1` gave DDE Tn6 FP inh inactive, SIAE inh inactive, HTRA1 inhibitor inactive, mABHD4 FP inactive, TCR-CD3 inh inactive and DDE Tn7 FP inh inactive.
`O=C(N/N=C/c1ccc(O)c(O)c1)N/N=C/c1ccc(O)c(O)c1` gave DDE Tn6 FP inh inactive, SIAE inh inactive, HTRA1 inhibitor 38, mABHD4 FP inactive, TCR-CD3 inh 65, DDE Tn7 FP inh inactive, HTRA1 conf inactive, BSA probe FL inactive and TCR-CD3 conf 81.
`O=C(NN=Cc1c(O)ccc2ccccc12)c1ccc2c(c1)OCO2` gave DDE Tn6 FP inh inactive, SIAE inh inactive, HTRA1 inhibitor 37, mABHD4 FP inactive, TCR-CD3 inh 21, DDE Tn7 FP inh inactive, HTRA1 conf inactive, BSA probe FL inactive and TCR-CD3 conf 22.
CC(C)OCCCNC(=S)N1CCC(C(=O)c2ccc(Cl)cc2)CC1 was read as DDE Tn6 FP inh inactive, SIAE inh inactive, HTRA1 inhibitor inactive, mABHD4 FP inactive, TCR-CD3 inh inactive and DDE Tn7 FP inh inactive.
For COC[C@H]1CCCN1c1ccc2c(c1)O[C@H]1CCN(C1)S2(=O)=O the results were DDE Tn6 FP inh inactive, SIAE inh inactive, mABHD4 FP inactive and DDE Tn7 FP inh inactive.
CN(C)c1ccc(Cc2cc3c(O)ccc(O)c3cc(Cc3ccc(N(C)C)cc3)c2=O)cc1 was read as DDE Tn6 FP inh inactive, SIAE inh 56, HTRA1 inhibitor 84, mABHD4 FP 83, TCR-CD3 inh 43, DDE Tn7 FP inh inactive, HTRA1 conf 72, BSA probe FL inactive and TCR-CD3 conf 38.
Screening Nn1c(SCC(=O)Nc2cc(C(F)(F)F)ccc2Cl)nnc1-c1n[nH]c2c1CCC2 returned DDE Tn6 FP inh inactive, SIAE inh inactive, mABHD4 FP inactive and DDE Tn7 FP inh inactive.
For O=C(CSc1nc2ccccc2c(=O)[nH]1)c1ccc(O)c(O)c1 the results were DDE Tn6 FP inh inactive, SIAE inh inactive, HTRA1 inhibitor 43, mABHD4 FP 34, TCR-CD3 inh 32, DDE Tn7 FP inh inactive, HTRA1 conf 43, BSA probe FL inactive and TCR-CD3 conf 34.
Screening O=C(NC(=S)NNC(=O)c1ccccc1O)c1ccco1 returned DDE Tn6 FP inh inactive, SIAE inh inactive, HTRA1 inhibitor 39, mABHD4 FP inactive, TCR-CD3 inh 25, DDE Tn7 FP inh inactive, HTRA1 conf 67, BSA probe FL inactive and TCR-CD3 conf inactive.
For COC(=O)C1CN(Cc2cn(CCC3OCCO3)nn2)CCS(=O)(=O)N1Cc1ccc(Cl)cc1 (stereo not drawn) the results were DDE Tn6 FP inh inactive, SIAE inh inactive, mABHD4 FP inactive and DDE Tn7 FP inh inactive.
`Cc1cc(SCC(=O)c2ccc(O)c(O)c2)n2nc(C)c(-c3ccccc3)c2n1` gave DDE Tn6 FP inh inactive, SIAE inh inactive, HTRA1 inhibitor 56, mABHD4 FP inactive, TCR-CD3 inh 25, DDE Tn7 FP inh inactive, HTRA1 conf 65, BSA probe FL inactive and TCR-CD3 conf 48.
`CCCn1c(NC(=O)c2ccccc2)nc(Cc2ccccc2)c1Cc1ccccc1` gave DDE Tn6 FP inh inactive, SIAE inh inactive, mABHD4 FP inactive and DDE Tn7 FP inh inactive.
Screening O=C(Cc1nnc(NC(=O)c2ccccc2)s1)N/N=C\c1ccc(O)c(O)c1 returned DDE Tn6 FP inh inactive, SIAE inh inactive, HTRA1 inhibitor 43, mABHD4 FP inactive, TCR-CD3 inh 34, DDE Tn7 FP inh inactive, HTRA1 conf 48, BSA probe FL inactive and TCR-CD3 conf 33.
For O=C(CSc1nc2ccccc2n1CCc1ccccc1)c1ccc(O)c(O)c1 the results were DDE Tn6 FP inh inactive, SIAE inh 20, HTRA1 inhibitor 70, mABHD4 FP inactive, TCR-CD3 inh 23, DDE Tn7 FP inh inactive, HTRA1 conf 66, BSA probe FL inactive and TCR-CD3 conf 32.
For O=C(NC(=S)NNC(=O)c1ccccc1O)c1cccnc1 the results were DDE Tn6 FP inh inactive, SIAE inh inactive, HTRA1 inhibitor 49, mABHD4 FP inactive, TCR-CD3 inh 29, DDE Tn7 FP inh inactive, HTRA1 conf 63, BSA probe FL inactive and TCR-CD3 conf 31.
Cc1cc(C)c(C)c(S(=O)(=O)N2CCC(C(=O)NNC(=O)c3ccccc3O)CC2)c1C was read as DDE Tn6 FP inh inactive, SIAE inh inactive, HTRA1 inhibitor 46, mABHD4 FP inactive, TCR-CD3 inh 32, DDE Tn7 FP inh inactive, HTRA1 conf 48, BSA probe FL inactive and TCR-CD3 conf 22.
Screening C=CCN(CC#CC(=C)C)Cc1ccc(OC)cc1OC returned DDE Tn6 FP inh inactive, SIAE inh inactive, mABHD4 FP inactive and DDE Tn7 FP inh inactive.
Screening O=C(CCN1CCN(c2ccccc2)CC1)N/N=C/c1ccc(O)c(O)c1O returned DDE Tn6 FP inh inactive, SIAE inh inactive, HTRA1 inhibitor 47, mABHD4 FP inactive, TCR-CD3 inh 30, DDE Tn7 FP inh inactive, HTRA1 conf 37, BSA probe FL inactive and TCR-CD3 conf 24.
For CC(N=Cc1cc([N+](=O)[O-])ccc1O)c1ccccc1 (stereo not drawn) the results were DDE Tn6 FP inh inactive, SIAE inh inactive, HTRA1 inhibitor inactive, mABHD4 FP inactive, TCR-CD3 inh inactive and DDE Tn7 FP inh inactive.
